Here are results for 13 compounds from ChEMBL document CHEMBL1800020, “Synthesis, conformation and biology of naphthoxylosides” (Bioorg Med Chem, 2011).

Data set [1] concerns HCC70. Description: Induction of glycosaminoglycan chains priming from beta-D-xylopyranoside in human HCC70 cells using [35S]-Sulfate after 30 mins by beta counting. The data set is classed as functional, cell-based. The procedure, abridged: (§1)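 Confluent monolayers incubated with xylosides in low-sulfate labeling medium with 2 mM glutamine and 20 µCi/mL [35S]sulfate; xylosides diluted from 20 mM stocks in Me2SO/water 1:1. Medium collected, labeled polyanions captured on DEAE-cellulose, free primed GAG chains separated from PG on Octyl-Sepharose. Ethanol-precipitated, sized by Superose 6 gel-permeation FPLC, radioactivity counted by beta counter.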

The next data set deals with CCD-1095SK. The data set can be described thus: Induction of glycosaminoglycan chains priming in human CCD-1095SK cells using [35S]-Sulfate after 30 mins by beta counting. The format is functional, cell-based. The procedure, abridged: as §1
The nature of data set [2]: Antiproliferative activity against human CCD-1095SK cells after 96 hrs by crystal violet staining method. The format is cell-based. As to conditions: for GI50 at 96 h: CCD-1095SK cells, read-out: ED50. The procedure, abridged:
(§2)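 Normal breast fibroblasts (CCD-1095Sk) or HCC70 breast carcinoma cells seeded at 5000 cells/well, in MEM or RPMI-1640 with 10% fetal calf serum. After 24 h, switched to serum-free Ham's F-12 with insulin (10 µg/mL) and transferrin (25 µg/mL) plus increasing xyloside concentrations, 96 h total. Fixed in 1% glutaraldehyde, stained with 0.1% crystal violet, lysed in 1% Triton X-100, read at A600. ED50 taken from % of untreated growth.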

Data set [3] deals with HCC70. Description: Antiproliferative activity against human HCC70 cells after 96 hrs by crystal violet staining method. The data set is classed as functional. As to conditions: read-out: ED50 (the source's name). The procedure, abridged:
as §2

Data set [4] relates to HCC70. Description: Inhibition of glycosaminoglycan chains priming from beta-D-xylopyranoside in human HCC70 cells at 0.1 mM. The data set is classed as functional.
The subject of data set [5] is HCC70. Description: Inhibition of endogenous proteoglycans production in human HCC70 cells at 0.1 mM. The format is functional.

The structures appear in SMILES notation. The source made the active and inactive calls. No cut-off for these calls is given here.

One may read the inhibition as how much of the control response was suppressed. The low end stands for little suppression, the high end for strong suppression.

As to `CO[C@H]1[C@H](Oc2ccc3ccccc3c2)OC[C@@H](O)[C@@H]1O`, the outcome in the data set on HCC70 [1] and with CCD-1095SK was inactive. The GI50 at 96 h in data set [2] stood at 55 µM. Also, the EC50 with HCC70 [3] (Homo sapiens, HCC70, 96 h) was 127 µM.
For `O[C@@H]1[C@@H](O)[C@H](Oc2ccc3ccccc3c2)OC[C@H]1O` (stereo in doubt; 1b), the result with HCC70 [1] and in the data set with CCD-1095SK was Active. The GI50 in data set [2] (ccd-1095sk, 96 h, read-out: ED50 (the source's name)) turned out to be 243 µM. Besides, in the data set with HCC70 [3], the EC50 came out at 91 µM.
Take `O[C@@H]1[C@@H](O)[C@H](Oc2ccc3ccccc3c2)OC[C@H]1F`: the outcome in the data set on HCC70 [1] and in the data set with CCD-1095SK was inactive. The inhibition at 100 µM in the data set with HCC70 [4] is 23%; in the data set with HCC70 [5] it was 33%. Besides, in data set [2], the GI50 at 96 h amounted to 32 µM. Besides, the EC50 in the data set on HCC70 [3] (Homo sapiens, HCC70, 96 h) was 37 µM.
Turning to `O[C@@H]1CO[C@@H](Oc2ccc3ccccc3c2)C[C@H]1O`, the outcome with HCC70 [1] and in the data set on CCD-1095SK was inactive. Further, the GI50 at 96 h in data set [2] is 19 µM. The EC50 in the data set with HCC70 [3] (Homo sapiens, HCC70, 96 h) came out at 228 µM.
Turning to `O[C@@H]1[C@@H](F)[C@H](Oc2ccc3ccccc3c2)OC[C@H]1O`, the outcome with HCC70 [1] and with CCD-1095SK was inactive. Further, the GI50 at 96 h in data set [2] was 12 µM. The EC50 in the data set on HCC70 [3] (Homo sapiens, HCC70, 96 h) amounted to 22 µM.
For the compound `CO[C@@H]1[C@@H](O)[C@H](Oc2ccc3ccccc3c2)OC[C@H]1O`, the result in the data set with HCC70 [1] and in the data set with CCD-1095SK was inactive. For the same compound, the GI50 at 96 h in data set [2] is 17 µM. The EC50 with HCC70 [3] (Homo sapiens, HCC70, 96 h) stood at 145 µM.
Regarding `O[C@H]1[C@H](Oc2ccc3ccccc3c2)OCC[C@@H]1O`, the result with HCC70 [1] and in the data set with CCD-1095SK was inactive. Further, the GI50 at 96 h in data set [2] worked out at 285 µM. The compound also had an inhibition at 100 µM in the data set with HCC70 [5] of 24%. In addition, in the data set on HCC70 [3] (Homo sapiens, HCC70, 96 h), the EC50 came to 284 µM.
For the compound `O[C@@H]1CO[C@@H](Oc2ccc3ccccc3c2)[C@H](O)C1`, the outcome in the data set on HCC70 [1] and with CCD-1095SK was inactive. The GI50 at 96 h in data set [2] is 79 µM. In the data set on HCC70 [3] (Homo sapiens, HCC70, 96 h), the EC50 turned out to be 179 µM.
Take `O[C@H]1[C@H](Oc2ccc3ccccc3c2)OC[C@@H](O)[C@@H]1F`: the outcome with HCC70 [1] and in the data set on CCD-1095SK was inactive. Moreover, in data set [2], the GI50 at 96 h worked out at 72 µM. Also, the EC50 in the data set on HCC70 [3] (Homo sapiens, HCC70, 96 h) turned out to be 94 µM.
As to `O[C@@H]1[C@@H](O)[C@H](Oc2ccc3ccccc3c2)OC[C@@H]1O`, the outcome in the data set with HCC70 [1] and in the data set on CCD-1095SK was inactive. Moreover, the GI50 at 96 h in data set [2] amounted to 48 µM. The EC50 in the data set on HCC70 [3] (Homo sapiens, HCC70, 96 h) was determined as 371 µM.
`Oc1ccc2cc(O[C@@H]3OC[C@@H](O)[C@H](O)[C@H]3O)ccc2c1`: the result in the data set on HCC70 [1] and in the data set on CCD-1095SK was Active.
Consider `CO[C@@H]1CO[C@@H](Oc2ccc3ccccc3c2)[C@H](O)[C@H]1O`, for which the outcome in the data set on HCC70 [1] and in the data set with CCD-1095SK was inactive. In addition, the GI50 at 96 h in data set [2] was 93 µM. In the data set with HCC70 [3] (Homo sapiens, HCC70, 96 h), the EC50 came to 135 µM.
As for `O[C@H]1[C@H](Oc2ccc3ccccc3c2)OC[C@@H](O)[C@H]1O`, the outcome in the data set on HCC70 [1] and with CCD-1095SK was inactive. In addition, the GI50 at 96 h in data set [2] came to 182 µM. Besides, in the data set with HCC70 [3] (Homo sapiens, HCC70, 96 h), the EC50 came out at 178 µM.
